These results are taken from ChEMBL document CHEMBL3351432, “Microwave-assisted synthesis of phenanthroimidazole derivatives as stabilizer of c-myc G-quadruplex DNA” (Bioorg Med Chem, 2014).

Molecules are shown by their SMILES. Activity calls are given as the source filed them. The rule behind the calls is not given here. Where only a bound is given, the exact number is not on record here.

Series [1] deals with MDA-MB-231. In words: Growth inhibition of human MDA-MB-231 cells after 72 hrs ny MTT assay. It is filed as functional, cell-based. The note with it: MDA-MB-231, 72 h. In short, it runs like this: (§1)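 MTT viability assay. Cells seeded at 3 × 10^3 per well and allowed 24 h, then treated 72 h with a concentration series from 1 mM DMSO stocks. MTT (5 mg/ml in PBS) added for 5 h, formazan dissolved in DMSO, absorbance read at 570 nm.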
A general note: Tetrazolium dyes change colour on reduction, which living cells bring about.

The test system of series [2] is MCF7. Briefly: Growth inhibition of human MCF7 cells after 72 hrs by MTT assay. It is filed as functional, cell-based. Conditions: MCF7, 72 h. In short, it runs like this: as §1
Series [3] deals with HeLa. In words: Growth inhibition of human HeLa cells after 72 hrs by MTT assay. It is filed as functional, cell-based. The method, boiled down: as §1
Series [4] in a line: Drug uptake in nucleus of human MCF7 cells at 10 uM after 24 hrs by fluorescence microscopy. It is filed as ADME, cell-based. The note with it: mcf7, 24 h. The method, boiled down: (§2)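 MCF-7 cells seeded at 5 × 10^4 per well, exposed to compound at 10 μM for 24 h, then imaged by fluorescence microscopy for intracellular fluorescence and morphology.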
Series [5] in a line: Drug uptake in cytoplasm of human MCF7 cells at 10 uM after 24 hrs by fluorescence microscopy. Conditions: mcf7, 24 h. It is filed as ADME, cell-based. The method, boiled down: as §2
Series [6] deals with MCF7. Briefly: Induction of cell shrinking in human MCF7 cells at 10 uM after 24 hrs by fluorescence microscopy. It is filed as functional, cell-based. In short, it runs like this: as §2
Series [7] has as its system MCF7. Briefly: Induction of cell membrane changes in human MCF7 cells assessed as roughening and unevening of cell membrane surface at 10 uM after 24 hrs by fluorescence microscopy. It is filed as functional. The method, boiled down: as §2
Series [8] concerns MCF7. In words: Induction of apoptosis in human MCF7 cells assessed as cell membrane rupture at 10 uM after 24 hrs by fluorescence microscopy. It is filed as functional, cell-based. The method, boiled down: as §2
Series [9] is described as follows: Binding affinity to c-myc G-quadruplex DNA (unknown origin) assessed as hypochromism at IL absorption at 20 uM by electronic spectra titration method. In short, it runs like this:
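Titration in Tris-KCl buffer pH 7.2 with ligand held at 20 μM and G4 DNA added stepwise. 3 min incubation before each UV-vis spectrum. Hypochromism read at the intraligand band (250–300 nm).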

Series [10] is described as follows: Binding affinity to c-myc G-quadruplex DNA (unknown origin) assessed as reduction in DNA CD signal strengths […] by CD spectroscopy. Set-up: scale not given: the % may be the effect or the level left. The method, boiled down: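 CD of pre-folded c-myc G4 DNA (2 × 10^-6 M) in Tris-KCl buffer pH 7.2, 1 cm cell. Ligand added from 1 mM stock every 3 min, final range (0–118) × 10^-6 M.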

Series [11] is described as follows: Binding affinity to c-myc G-quadruplex DNA (unknown origin) assessed as change in melting temperature at 1 uM by FRET assay. The method, boiled down: (§3)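 FAM/TAMRA dual-labelled c-myc oligonucleotide (1 μM) in Tris-KCl buffer pH 7.2, annealed at 92 °C for 5 min and slowly cooled to room temperature. Compound added at varying concentrations. Fluorescence melting curves recorded on a real-time PCR system, holding each temperature 30 s before each reading. Tm shift taken relative to the no-compound control.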

The nature of series [12]: Binding affinity to c-myc G-quadruplex DNA (unknown origin) assessed as change in melting temperature at 3 uM by FRET assay. In short, it runs like this: as §3
The nature of series [13]: Binding affinity to c-myc G-quadruplex DNA (unknown origin) assessed as increase in melting temperature by FRET assay. In short, it runs like this:
as §3

A short description of series [14]: Stabilization of c-myc G-quadruplex DNA (unknown origin) assessed as reduction in Taq polymerase-mediated 5' to 3' extension at 10 to 40 uM by PCR stop assay. In short, it runs like this: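 PCR-stop assay in 1× PCR buffer with c-myc G4 DNA primer pair (10 pM each), dNTPs 0.16 mM, Taq 2.5 U and compound over 0–250 μM. Cycling: 94 °C 3 min, then 30 cycles of 94/58/72 °C for 30 s each. Products run on 15% native PAGE in TBE and silver stained.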

For orientation: IC50 means the concentration that inhibits the measured activity by half. In the case of `Brc1ccccc1-c1nc2c3cccnc3c3ncccc3c2[nH]1`, the IC50 is 36 µM in series [1], 27.3 µM in [2] and 7.9 µM in series [3]. The Drug uptake entry in series [4] and in series [5] was “Active” each time.

Usually ΔTm stands for the change in melting temperature against a reference sample. Consider `Brc1ccc(-c2nc3c4cccnc4c4ncccc4c3[nH]2)cc1`, for which the IC50 amounted to 3.6 µM in [1], 22.9 µM in [2] and 8.5 µM in series [3]. Also, the result in series [6] and in series [8] was Active. Moreover, the Activity in series [7] is less than 20%; in series [9], 9.4%; in [10], 23%; in series [13], “Dose-dependent effect”; in series [14] it was “Dose-dependent effect”. For the same compound, the Drug uptake result in [4] and in [5] was “Active” each time. For the same compound, the ΔTm in series [11] is 3.4 °C; in [12], 6.4 °C.

Turning to `O=S(=O)(O)c1ccccc1-c1nc2c3cccnc3c3ncccc3c2[nH]1`, the IC50 was 152 µM in series [1], 162 µM in series [2] and 240 µM in series [3]. Further, the Drug uptake result in [4] and in [5] was “Not Active” throughout.

On to `O=S(=O)(O)c1ccc(-c2nc3c4cccnc4c4ncccc4c3[nH]2)cc1`, for which the IC50 amounted to 60 µM in [1], 184 µM in series [2] and 62.4 µM in series [3]. Also, the Drug uptake result in series [4] and in [5] was “Not Active” each time.

Consider `c1ccc(-c2nc3c4cccnc4c4ncccc4c3[nH]2)cc1`, for which the IC50 was 74.2 µM in [1], 72.6 µM in [2] and 5.1 µM in [3]. Further, the Drug uptake entry in series [4] and in series [5] was “Not Active” throughout.
